{"source": "ChEMBL document CHEMBL5674868", "about": "“Cancer Cells Hijack PRC2 to Modify Multiple Cytokine Pathways” (PLoS One, 2015)", "format_in_all_cases": "cell-based", "key": {"[1]": {"molecular_target": "Histone-lysine N-methyltransferase EZH2 (Homo sapiens) (UniProt Q15910)", "sequence (Q15910 whole entry, looked up)": "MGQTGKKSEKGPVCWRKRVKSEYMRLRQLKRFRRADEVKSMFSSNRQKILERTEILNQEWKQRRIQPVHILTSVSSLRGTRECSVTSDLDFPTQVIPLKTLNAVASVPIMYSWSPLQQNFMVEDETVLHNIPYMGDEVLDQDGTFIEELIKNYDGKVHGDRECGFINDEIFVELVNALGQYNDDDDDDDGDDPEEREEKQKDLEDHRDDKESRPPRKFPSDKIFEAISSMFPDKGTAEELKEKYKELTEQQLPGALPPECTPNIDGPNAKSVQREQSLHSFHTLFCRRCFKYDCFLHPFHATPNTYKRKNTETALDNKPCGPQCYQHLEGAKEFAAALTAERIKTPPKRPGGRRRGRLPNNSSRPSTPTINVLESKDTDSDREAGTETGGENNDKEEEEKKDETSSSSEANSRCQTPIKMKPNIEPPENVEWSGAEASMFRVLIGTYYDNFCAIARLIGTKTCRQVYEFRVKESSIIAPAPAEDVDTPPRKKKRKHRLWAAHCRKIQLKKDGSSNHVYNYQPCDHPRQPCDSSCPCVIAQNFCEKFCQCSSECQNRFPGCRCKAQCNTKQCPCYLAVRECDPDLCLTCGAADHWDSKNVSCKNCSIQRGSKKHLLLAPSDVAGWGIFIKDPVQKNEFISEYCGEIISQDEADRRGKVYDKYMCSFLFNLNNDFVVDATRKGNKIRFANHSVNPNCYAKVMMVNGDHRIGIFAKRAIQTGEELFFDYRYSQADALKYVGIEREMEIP", "assay": "Inhibition of EZH2 in human ASPC1 cells assessed as effect on HPRT mRNA level after 6 hrs by RT-PCR analysis", "method_in_brief": "(§1)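 Cells were treated for two four-day cycles with 2 μM GSK343 or UNC1999, then left untreated or stimulated with human IFNγ for 6 h. mRNA was measured by reverse transcription quantitative PCR and normalized to β-actin. Three biological replicates were run per treatment group.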"}, "[2]": {"molecular_target": "Histone-lysine N-methyltransferase EZH2 (Homo sapiens) (UniProt Q15910)", "assay": "Inhibition of EZH2 in human MCF7 cells assessed as effect on IRF1 mRNA level after 6 hrs by RT-PCR analysis", "method_in_brief": "as §1"}, "[3]": {"molecular_target": "Histone-lysine N-methyltransferase EZH2 (Homo sapiens) (UniProt Q15910)", "assay": "Inhibition of EZH2 in human A549 cells assessed as decrease in H3K27me3 levels at 2 uM after 6 hrs by Western blot analysis"}, "[4]": {"molecular_target": "Histone-lysine N-methyltransferase EZH2 (Homo sapiens) (UniProt Q15910)", "assay": "Inhibition of EZH2 in human AsPC1 cells assessed as decrease in H3K27me3 levels at 2 uM after 6 hrs by Western blot analysis"}, "[5]": {"molecular_target": "Histone-lysine N-methyltransferase EZH2 (Homo sapiens) (UniProt Q15910)", "assay": "Inhibition of EZH2 in human HeLa cells assessed as effect on IRF1 mRNA level after 6 hrs by RT-PCR analysis in presence of IFN-gamma", "method_in_brief": "as §1"}, "[6]": {"molecular_target": "Histone-lysine N-methyltransferase EZH2 (Homo sapiens) (UniProt Q15910)", "assay": "Inhibition of EZH2 in human A549 cells assessed as effect on IRF1 mRNA level after 6 hrs by RT-PCR analysis", "method_in_brief": "as §1"}, "[7]": {"molecular_target": "Histone-lysine N-methyltransferase EZH2 (Homo sapiens) (UniProt Q15910)", "assay": "Inhibition of EZH2 in human A549 cells assessed as effect on HPRT mRNA level after 6 hrs by RT-PCR analysis", "method_in_brief": "as §1"}, "[8]": {"molecular_target": "Histone-lysine N-methyltransferase EZH2 (Homo sapiens) (UniProt Q15910)", "assay": "Inhibition of EZH2 in human MCF7 cells assessed as effect on HPRT mRNA level after 6 hrs by RT-PCR analysis", "method_in_brief": "as §1"}, "[9]": {"molecular_target": "Histone-lysine N-methyltransferase EZH2 (Homo sapiens) (UniProt Q15910)", "assay": "Inhibition of EZH2 in human MCF7 cells assessed as effect on PITX2 mRNA level after 6 hrs by RT-PCR analysis", "method_in_brief": "(§2)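 Cells pretreated for two 4-day cycles with 2 µM GSK343 or UNC1999, then left unstimulated or given human IFNγ for 6 h. RNA reverse-transcribed and measured by quantitative PCR, normalized to β-actin. Three biological replicates per treatment group.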"}, "[10]": {"molecular_target": "Histone-lysine N-methyltransferase EZH2 (Homo sapiens) (UniProt Q15910)", "assay": "Inhibition of EZH2 in human HeLa cells assessed as effect on PITX2 mRNA level after 6 hrs by RT-PCR analysis in presence of IFN-gamma", "method_in_brief": "as §1"}, "[11]": {"molecular_target": "Histone-lysine N-methyltransferase EZH2 (Homo sapiens) (UniProt Q15910)", "assay": "Inhibition of EZH2 in human HeLa cells assessed as effect on PITX2 mRNA level after 6 hrs by RT-PCR analysis", "method_in_brief": "as §1"}, "[12]": {"molecular_target": "Histone-lysine N-methyltransferase EZH2 (Homo sapiens) (UniProt Q15910)", "assay": "Inhibition of EZH2 in human A549 cells assessed as effect on PITX2 mRNA level after 6 hrs by RT-PCR analysis in presence of IFN-gamma", "method_in_brief": "as §1"}, "[13]": {"molecular_target": "Histone-lysine N-methyltransferase EZH2 (Homo sapiens) (UniProt Q15910)", "assay": "Inhibition of EZH2 in human A549 cells assessed as effect on PITX2 mRNA level after 6 hrs by RT-PCR analysis", "method_in_brief": "as §1"}, "[14]": {"molecular_target": "Histone-lysine N-methyltransferase EZH2 (Homo sapiens) (UniProt Q15910)", "assay": "Inhibition of EZH2 in human MCF7 cells assessed as effect on HPRT mRNA level after 6 hrs by RT-PCR analysis in presence of IFN-gamma", "method_in_brief": "as §1"}, "[15]": {"molecular_target": "Histone-lysine N-methyltransferase EZH2 (Homo sapiens) (UniProt Q15910)", "assay": "Inhibition of EZH2 in human HeLa cells assessed as decrease in H3K27me3 levels at 2 uM after 6 hrs by Western blot analysis"}, "[16]": {"molecular_target": "Histone-lysine N-methyltransferase EZH2 (Homo sapiens) (UniProt Q15910)", "assay": "Inhibition of EZH2 in human MCF7 cells assessed as decrease in H3K27me3 levels at 2 uM after 6 hrs by Western blot analysis"}, "[17]": {"molecular_target": "Histone-lysine N-methyltransferase EZH2 (Homo sapiens) (UniProt Q15910)", "assay": "Inhibition of EZH2 in human ASPC1 cells assessed as effect on IRF1 mRNA level after 6 hrs by RT-PCR analysis", "method_in_brief": "as §1"}, "[18]": {"molecular_target": "Histone-lysine N-methyltransferase EZH2 (Homo sapiens) (UniProt Q15910)", "assay": "Inhibition of EZH2 in human A549 cells assessed as effect on IRF1 mRNA level after 6 hrs by RT-PCR analysis in presence of IFN-gamma", "method_in_brief": "as §1"}, "[19]": {"molecular_target": "Histone-lysine N-methyltransferase EZH2 (Homo sapiens) (UniProt Q15910)", "assay": "Inhibition of EZH2 in human ASPC1 cells assessed as effect on PITX2 mRNA level after 6 hrs by RT-PCR analysis in presence of IFN-gamma", "method_in_brief": "as §1"}, "[20]": {"molecular_target": "Histone-lysine N-methyltransferase EZH2 (Homo sapiens) (UniProt Q15910)", "assay": "Inhibition of EZH2 in human HeLa cells assessed as effect on HPRT mRNA level after 6 hrs by RT-PCR analysis", "method_in_brief": "as §1"}, "[21]": {"molecular_target": "Histone-lysine N-methyltransferase EZH2 (Homo sapiens) (UniProt Q15910)", "assay": "Inhibition of EZH2 in human MCF7 cells assessed as effect on IRF1 mRNA level after 6 hrs by RT-PCR analysis in presence of IFN-gamma", "method_in_brief": "as §2"}, "[22]": {"molecular_target": "Histone-lysine N-methyltransferase EZH2 (Homo sapiens) (UniProt Q15910)", "assay": "Inhibition of EZH2 in human ASPC1 cells assessed as effect on HPRT mRNA level after 6 hrs by RT-PCR analysis in presence of IFN-gamma", "method_in_brief": "as §1"}, "[23]": {"molecular_target": "Histone-lysine N-methyltransferase EZH2 (Homo sapiens) (UniProt Q15910)", "assay": "Inhibition of EZH2 in human A549 cells assessed as effect on HPRT mRNA level after 6 hrs by RT-PCR analysis in presence of IFN-gamma", "method_in_brief": "as §1"}, "[24]": {"molecular_target": "Histone-lysine N-methyltransferase EZH2 (Homo sapiens) (UniProt Q15910)", "assay": "Inhibition of EZH2 in human HeLa cells assessed as effect on IRF1 mRNA level after 6 hrs by RT-PCR analysis", "method_in_brief": "as §1"}, "[25]": {"molecular_target": "Histone-lysine N-methyltransferase EZH2 (Homo sapiens) (UniProt Q15910)", "assay": "Inhibition of EZH2 in human MCF7 cells assessed as effect on PITX2 mRNA level after 6 hrs by RT-PCR analysis in presence of IFN-gamma", "method_in_brief": "as §2"}, "[26]": {"molecular_target": "Histone-lysine N-methyltransferase EZH2 (Homo sapiens) (UniProt Q15910)", "assay": "Inhibition of EZH2 in human ASPC1 cells assessed as effect on IRF1 mRNA level after 6 hrs by RT-PCR analysis in presence of IFN-gamma", "method_in_brief": "as §1"}, "[27]": {"molecular_target": "Histone-lysine N-methyltransferase EZH2 (Homo sapiens) (UniProt Q15910)", "assay": "Inhibition of EZH2 in human ASPC1 cells assessed as effect on PITX2 mRNA level after 6 hrs by RT-PCR analysis", "method_in_brief": "as §1"}, "[28]": {"molecular_target": "Histone-lysine N-methyltransferase EZH2 (Homo sapiens) (UniProt Q15910)", "assay": "Inhibition of EZH2 in human HeLa cells assessed as effect on HPRT mRNA level after 6 hrs by RT-PCR analysis in presence of IFN-gamma", "method_in_brief": "as §1"}}, "note": "Active and inactive are the calls of the source. The rule behind the calls is not given here.", "data": [{"smiles": "CCCc1cc(C)[nH]c(=O)c1CNC(=O)c1cc(-c2ccnc(N3CCN(C)CC3)c2)cc2c1cnn2C(C)C", "values": [{"measurement": "inhibition", "setting": "[1]", "value": "inactive"}, {"measurement": "inhibition", "setting": "[2]", "value": "inactive"}, {"measurement": "inhibition", "setting": "[3]", "value": "Active"}, {"measurement": "inhibition", "setting": "[4]", "value": "Active"}, {"measurement": "inhibition", "setting": "[5]", "value": "inactive"}, {"measurement": "inhibition", "setting": "[6]", "value": "inactive"}, {"measurement": "inhibition", "setting": "[7]", "value": "inactive"}, {"measurement": "inhibition", "setting": "[8]", "value": "inactive"}, {"measurement": "inhibition", "setting": "[9]", "value": "inactive"}, {"measurement": "inhibition", "setting": "[10]", "value": "inactive"}, {"measurement": "inhibition", "setting": "[11]", "value": "inactive"}, {"measurement": "inhibition", "setting": "[12]", "value": "inactive"}, {"measurement": "inhibition", "setting": "[13]", "value": "inactive"}, {"measurement": "inhibition", "setting": "[14]", "value": "inactive"}, {"measurement": "inhibition", "setting": "[15]", "value": "Active"}, {"measurement": "inhibition", "setting": "[16]", "value": "Active"}, {"measurement": "inhibition", "setting": "[17]", "value": "inactive"}, {"measurement": "inhibition", "setting": "[18]", "value": "inactive"}, {"measurement": "inhibition", "setting": "[19]", "value": "inactive"}, {"measurement": "inhibition", "setting": "[20]", "value": "inactive"}, {"measurement": "inhibition", "setting": "[21]", "value": "inactive"}, {"measurement": "inhibition", "setting": "[22]", "value": "inactive"}, {"measurement": "inhibition", "setting": "[23]", "value": "inactive"}, {"measurement": "inhibition", "setting": "[24]", "value": "inactive"}, {"measurement": "inhibition", "setting": "[25]", "value": "inactive"}, {"measurement": "inhibition", "setting": "[26]", "value": "inactive"}, {"measurement": "inhibition", "setting": "[27]", "value": "inactive"}, {"measurement": "inhibition", "setting": "[28]", "value": "inactive"}]}]}
